Measurements taken from PMC3586205 (European journal of pharmacology, 2012).
Like-named read-outs stand apart in the source and are kept apart here.

What was measured:
[1] = system: rectal temperature in mice; experiment: Rectal temperature, mouse test battery; type: in vivo
[2] = system: tail flick latency in mice; experiment: Tail flick antinociception, mouse test battery; type: in vivo
Summary of the method: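 Baseline tail-flick latency was taken to radiant heat (bright light) before i.v. injection of vehicle (ethanol:Emulphor-620:saline 1:1:18) or test compound. Latency was re-measured 20 min post-injection with a 10 s cutoff. Result expressed as %MPE = [(test−control latency)/(10−control)] × 100, separate groups per dose.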

[3] = system: spontaneous activity in mice; experiment: Spontaneous; type: in vivo
Summary of the method: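 Separate groups of mice per dose were injected i.v. with vehicle (ethanol:Emulphor-620:saline 1:1:18) or test compound. Five minutes later each was placed in an activity chamber for 10 min. Total photobeam interruptions were counted and expressed as % inhibition of the vehicle group. ED50s were derived by log-dose linear regression, taking 90% inhibition as maximal.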

[4] = system: food intake in mice; experiment: Feeding behavior: 1-h food intake after 24-h food deprivation; type: in vivo
[5] = biological target: human cannabinoid CB1 receptor (Homo sapiens, UniProt P21554); experiment: Cannabinoid CB1 receptor radioligand binding, displacement of [3H]CP55,940
[6] = system: ring immobility in mice; experiment: Ring immobility, mouse test battery; type: in vivo; settings: 30 mg/kg i.v.
[7] = system: cannabinoid agonist-like effects in mice; experiment: In vivo test battery; settings: doses up to 30 mg/kg (heterodimer 6b i.p.)
Summary of the method: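 Separate groups of mice per dose received test compound in 95% sesame oil/5% dimethylacetamide i.p. Rectal temperature and baseline tail-flick latency were taken before injection. At 40 min mice were put in photobeam activity chambers for 5 min. Tail-flick and temperature were re-measured immediately on removal. Ring immobility was not run.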

Sequence of human cannabinoid CB1 receptor (P21554 whole entry): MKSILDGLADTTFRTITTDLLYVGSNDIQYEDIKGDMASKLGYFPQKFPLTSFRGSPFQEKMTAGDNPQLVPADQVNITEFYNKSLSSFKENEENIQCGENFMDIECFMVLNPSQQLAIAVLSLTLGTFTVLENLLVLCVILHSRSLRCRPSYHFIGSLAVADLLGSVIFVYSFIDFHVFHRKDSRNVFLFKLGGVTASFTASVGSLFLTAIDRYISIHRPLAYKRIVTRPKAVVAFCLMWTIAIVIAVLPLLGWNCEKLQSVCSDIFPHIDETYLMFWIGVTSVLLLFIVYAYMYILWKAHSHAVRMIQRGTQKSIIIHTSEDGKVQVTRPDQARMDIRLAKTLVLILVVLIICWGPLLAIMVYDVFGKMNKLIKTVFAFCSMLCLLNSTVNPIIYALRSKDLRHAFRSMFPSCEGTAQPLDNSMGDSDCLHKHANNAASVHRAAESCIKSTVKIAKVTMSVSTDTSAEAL

Structure (SMILES)	RT (maximum effect) ([1]; 100 mg/kg i.v.)	%MPE tail flick (maximum effect) ([2]; 100 mg/kg i.v.)	SA, % inhibition of activity of vehicle control group (maximum effect) ([3]; 100 mg/kg i.v.)	effect on food intake ([4]; i.p., doses not stated in text (Fig. 2))	Ki ([5]; read-out: CB1 Ki (± SEM), displacement of [3H]CP55,940) [nM]	RT, change in rectal temperature (maximum effect) ([1]; 30 mg/kg i.v.)	%MPE tail flick (maximum effect) ([2]; 30 mg/kg i.v.)	SA, % inhibition of activity of vehicle control group (maximum effect) ([3]; 30 mg/kg i.v.)	decrease in feeding compared to vehicle ([4]; 56 mg/kg i.p., 60 min pre-session, significant) [%]	RI (maximum effect) [6]	Ki [5] [nM]	activity in test battery when tested alone [7]	effect on food intake ([4]; doses up to 30 mg/kg i.p.)
CC1=CC[C@@H]2[C@@H](C1)c1c(O)cc(C(C)(C)CCCCC(=O)NCCc3ccc(S(N)(=O)=O)cc3)cc1OC2(C)C [Compound O-606, 6-[(6aR,10aR)-1-hydroxy-6,6,9-trimethyl-6a,7,10,10a-tetrahydro-6H-benzo[c]chromen-3-yl]-6-methyl-N-(4-sulfamoyl-phenyethyl)heptanamide]	inactive (100)	inactive (100)	60% (100)	failed to affect food intake	29								
CCCc1cc(C(=O)NN2CCCCC2)cc(-c2ccc(Cl)cc2Cl)c1-c1ccc(Cl)cc1 [Compound O-1788, 4-(4-chlorophenyl)-3-(2,4-dichlorophenyl)–N-(piperidin-1-yl)-5-propylbenzamide]						inactive (30)	inactive (30)	inactive (30)	56	inactive (30)	166	inactive	
Cc1c(C(=O)NCCCCCCCN(C)CCCCCCCNC(=O)c2nn(-c3ccc(Cl)cc3Cl)c(-c3ccc(Cl)cc3)c2C)nn(-c2ccc(Cl)cc2Cl)c1-c1ccc(Cl)cc1 [Heterodimer 6b, N,N′-[(methylimino)diheptane-7,1-diyl]bis[5-(4-chlorophenyl)-1-(2,4-dichlorophenyl)-4-methyl-1H-pyrazole-3-carboxamide]]												inactive	failed to alter food intake
